Test results as given in ChEMBL document CHEMBL1156692, “Synthesis of novel 7-benzylamino-2H-1,4-benzoxazin-3(4H)-ones as anticonvulsant agents” (Eur J Med Chem, 2008).

How the values were obtained:
[1] = Neurotoxicity in ip dosed C57B/6 mouse after 30 mins by rotarod test; type: toxicity, organism-based; conditions: in vivo
Method in brief: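 Minimal neurotoxicity in mice was scored on the rotarod, 30 min after i.p. administration. TD50 was reported in mg/kg with a range in parentheses.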

Mus musculus [2] = assay: Anticonvulsant activity in ip dosed C57B/6 mouse assessed as inhibition of maximal electroshock-induced seizures; type: functional; conditions: C57B/6, ip
Mus musculus [3] = species on record: Mus musculus; assay: Protective index, ratio of TD50 for C57B/6 mouse by rotarod test to ED50 for C57BL/6 mouse by MES test; type: functional
Mus musculus [4] = assay: Anticonvulsant activity in C57B/6 mouse assessed as inhibition of pentylenetetrazole-induced tonic seizures at 50 mg/kg, ip after 0.5 hrs relative to control; type: functional; set-up: scale not given: the % may be the effect or the level left; conditions: route intraperitoneal
Method in brief: (§1)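 Seizures in mice were induced by pentylenetetrazole 85 mg/kg in saline, s.c., 30 min after i.p. test agent. Animals were caged singly and watched for 30 min. Clonic and tonic seizures and deaths were counted.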

Mus musculus [5] = assay: Anticonvulsant activity in C57B/6 mouse assessed as inhibition of pentylenetetrazole-induced clonic seizures at 50 mg/kg, ip after 0.5 hrs relative to control; type: functional; set-up: scale not given: the % may be the effect or the level left; conditions: dose 100 mg/kg; route intraperitoneal; in the assay text read “100 mg/kg” for “50 mg/kg”; method in brief: as §1
Mus musculus [6] = assay: Anticonvulsant activity in C57B/6 mouse assessed as inhibition of isoniazid-induced tonic seizures at 50 mg/kg, ip after 0.5 hrs relative to control; type: functional; set-up: scale not given: the % may be the effect or the level left; conditions: route intraperitoneal
Method in brief: (§2)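 Isoniazid-induced seizure model in mice. Isoniazid 250 mg/kg was given 30 min after i.p. test agent. Clonic seizures, tonic seizures and lethality were counted. Treated groups were compared with the control group.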

Mus musculus [7] = assay: Toxicity in strychnine-induced seizure C57B/6 mouse model assessed as lethality at 50 mg/kg, ip after 0.5 hrs relative to control; type: organism-based; set-up: dose 50 mg/kg, route intraperitoneal; conditions: in vivo
Method in brief: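 Test agent given i.p.; controls received vehicle only. After 30 min, strychnine chlorhydrate 1.2 mg/kg in saline was injected s.c. Mice were caged individually and observed 30 min, recording seizure onset time, clonic and tonic seizure numbers and lethality.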

Mus musculus [8] = assay: Anticonvulsant activity in C57B/6 mouse assessed as inhibition of isoniazid-induced clonic seizures at 50 mg/kg, ip after 0.5 hrs relative to control; type: functional; set-up: scale not given: the % may be the effect or the level left; conditions: route intraperitoneal; method in brief: as §2
Mus musculus [9] = assay: Anticonvulsant activity in C57B/6 mouse assessed as inhibition of strychnine-induced clonic seizures at 50 mg/kg, ip after 0.5 hrs relative to control; type: functional; set-up: scale not given: the % may be the effect or the level left; conditions: route intraperitoneal
Method in brief: (§3)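 Strychnine chlorhydrate in saline (1.2 mg/kg) was injected s.c. into mice 30 min after i.p. test agent. Animals were caged singly and observed for 30 min. Seizure onset time, clonic and tonic seizure counts and lethality were recorded. Controls received vehicle only.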

Mus musculus [10] = assay: Anticonvulsant activity in C57B/6 mouse assessed as inhibition of strychnine-induced tonic seizures at 50 mg/kg, ip after 0.5 hrs relative to control; type: functional; set-up: scale not given: the % may be the effect or the level left; conditions: route intraperitoneal; method in brief: as §3
Mus musculus [11] = assay: Toxicity in isoniazid-induced seizure C57B/6 mouse model assessed as lethality at 50 mg/kg, ip after 0.5 hrs relative to control; type: organism-based; set-up: dose 50 mg/kg, route intraperitoneal; conditions: in vivo
Method in brief: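 Mice received the test agent i.p., then isoniazid 250 mg/kg 30 min later. Clonic seizures, tonic seizures and lethality were recorded, and treated groups were compared with a control group.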

| Structure (SMILES) | TD50 at 0.5 h [1] | further results |
| --- | --- | --- |
| O=C1COc2cc(NCc3ccccc3Cl)ccc2N1 | > 300 mg/kg |  |
| O=C1COc2ccccc2N1 | > 300 mg/kg | ED50 (Mus musculus [2]): 300 mg/kg |
| O=C1COc2cc(NCc3cccc(F)c3)ccc2N1 | 228 mg/kg |  |
| O=C1COc2cc(NCc3ccccc3)ccc2N1 | 182 mg/kg |  |
| O=C1COc2cc(NCc3ccc(F)cc3)ccc2N1 | 228 mg/kg |  |
| O=C1COc2cc(NCc3ccc(Br)cc3)ccc2N1 | > 300 mg/kg |  |
| Cc1ccc(CNc2ccc3c(c2)OCC(=O)N3)cc1 | > 300 mg/kg |  |
| O=C1COc2cc(NCc3ccccc3F)ccc2N1 | 183 mg/kg |  |
| O=C1COc2cc(NCc3ccc(Cl)cc3)ccc2N1 | > 300 mg/kg |  |
| CN(Cc1ccc(F)cc1)c1ccc2c(c1)OCC(=O)N2C | > 300 mg/kg |  |
| O=C1COc2cc(NCc3ccc4c(c3)OCO4)ccc2N1 | > 300 mg/kg | ED50 (Mus musculus [2]): 63.4 mg/kg; Ratio (Mus musculus [3]): >4.7 |
| CCOc1ccc(CNc2ccc3c(c2)OCC(=O)N3)cc1 | > 300 mg/kg |  |
| NC(=O)N1c2ccccc2C=Cc2ccccc21 [CARBAMAZEPINE] | 74.4 mg/kg | Activity (Mus musculus [4]): 20%; Activity (Mus musculus [5]): 100%; ED50 (Mus musculus [2]): 9.2 mg/kg; Activity (Mus musculus [6]): 10%; Activity (Mus musculus [7]): 0%; Activity (Mus musculus [8]): 10%; Activity (Mus musculus [9]): 40%; Activity (Mus musculus [10]): 30%; Activity (Mus musculus [11]): 0% |
